Assay results of several laboratories.
Target: MAP/microtubule affinity-regulating kinase 3 (MARK3, Homo sapiens, UniProt P27448)

| Compound | assay | conditions | endpoint | result |
| --- | --- | --- | --- | --- |
| CC(C)(C)c1cc(C=C(C#N)C#N)cc(Br)c1O | enzyme activity, inhibitor | 0.5 µM | remaining activity | 105% |
| Nc1ncc(-c2nc(N3CCOCC3)nc(N3CCOCC3)n2)c(C(F)F)n1 | binding, competition with immobilised ligand | 10 µM | remaining binding | 100% |
| Cn1cncc1[C@](O)(COc1ccc(C#N)cc1-c1ccc(OC(F)(F)F)cc1)c1ccc(C#N)cc1 | cell-free assay, competition with immobilised ligand | 1 µM | remaining binding | 100% |
| COc1cc(Nc2ncc(F)c(Nc3ccc4c(n3)NC(=O)C(C)(C)O4)n2)cc(OC)c1OC | binding, competition with immobilised ligand | 10 µM | inhibition | 63% |
| COc1ncccc1-c1cnn2ccc(N3CCN(C(=O)OC(C)C)CC3)nc12 | binding, competition with immobilised ligand | 1 µM | remaining binding | 96% |
| O=c1[nH]c2ccccc2n1C1CCN(Cc2ccc(-c3[nH]c4cc5ncnc5cc4nc3-c3ccccc3)cc2)CC1 | cell-free assay | 0.5 µM | remaining signal | 103% |
| Cc1nn(C)cc1-c1nc2c(N3CCN(Cc4ccc(Cl)cc4)CC3)c(Cl)cnc2[nH]1 | binding, competition with immobilised ligand | 1 µM | remaining binding | 45% |
| Cn1cc(-c2cc(F)cc(N3CCn4c(cc5c4CCCC5)C3=O)c2CO)cc(Nc2ccc(N3CCN(C4COC4)CC3)cn2)c1=O | enzyme activity, inhibitor | 0.1 µM | inhibition | 6% |
